Results published in ChEMBL document CHEMBL1152571, “Synthesis and biological evaluation of 4-fluoroproline and 4-fluoropyrrolidine-2-acetic acid derivatives as new GABA uptake inhibitors” (Bioorg Med Chem, 2009).
pIC50: −log10 of the molar value.

Key:
[1] = molecular target: Sodium- and chloride-dependent GABA transporter 1 (Mus musculus, UniProt P31648); test: Inhibition of GAT1 in mouse D8 cells assessed as [3H]GABA transport by liquid scintillation counting; format: cell-based
In short: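 D8 cells expressing mouse GAT-1 were grown in RPMI 1640 with 10% FBS to near confluence (about 60,000 cells/well), rinsed with PBS and preincubated 10 min at room temperature in HBSS. [3H]GABA was added (151 nM final) for 20 min at room temperature. Uptake was stopped by aspiration and three rapid cold-PBS washes, and cells were lysed in 2 N NaOH. Uptake was counted by scintillation, giving IC50.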

GABA transporter 3 = molecular target: T1, GABA transporter 3 (Mus musculus, UniProt P31649); test: Inhibition of GAT3 in mouse D8 cells assessed as [3H]GABA transport by liquid scintillation counting; format: cell-based
T1 sequence (P31649 whole entry): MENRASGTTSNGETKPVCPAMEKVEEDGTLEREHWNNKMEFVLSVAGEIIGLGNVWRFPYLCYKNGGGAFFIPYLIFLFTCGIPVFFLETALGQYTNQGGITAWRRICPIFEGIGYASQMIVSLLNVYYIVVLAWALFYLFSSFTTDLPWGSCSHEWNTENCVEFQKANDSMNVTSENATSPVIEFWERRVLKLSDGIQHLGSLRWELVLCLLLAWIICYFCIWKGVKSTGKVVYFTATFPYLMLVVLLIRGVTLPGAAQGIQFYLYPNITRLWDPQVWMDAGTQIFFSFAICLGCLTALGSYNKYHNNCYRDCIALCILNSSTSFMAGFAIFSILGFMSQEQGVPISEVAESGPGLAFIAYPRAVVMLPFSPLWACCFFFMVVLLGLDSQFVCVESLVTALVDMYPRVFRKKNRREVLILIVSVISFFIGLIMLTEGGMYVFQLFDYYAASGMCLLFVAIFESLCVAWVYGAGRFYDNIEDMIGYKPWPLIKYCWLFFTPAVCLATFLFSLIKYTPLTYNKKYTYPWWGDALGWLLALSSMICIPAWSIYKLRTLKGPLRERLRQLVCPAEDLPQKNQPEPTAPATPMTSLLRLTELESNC

| SMILES | pIC50 [1] | pIC50 (GABA transporter 3) |
| --- | --- | --- |
| Cc1ccsc1C(=CCCN1C[C@@H](O)C[C@H]1CC(=O)O)c1sccc1C | 5.29 |  |
| O=C(O)C[C@@H]1C[C@@H](O)CN1CCC=C(c1ccccc1)c1ccccc1 | 5.48 | < 4.00 |
| Cc1ccsc1C(=CCCN1C[C@@H](F)C[C@H]1C(=O)O)c1sccc1C | 4.74 |  |
| O=C(O)C[C@@H]1C[C@H](O)CN1CCC=C(c1ccccc1)c1ccccc1 | 5.31 |  |
| O=C(O)[C@@H]1CCCN1CCC=C(c1ccccc1)c1ccccc1 | 5.59 | 3.51 |
| O=C(O)C[C@@H]1CCCN1CCC=C(c1ccccc1)c1ccccc1 | 6.40 | 4.19 |
| O=C(O)[C@@H]1C[C@@H](O)CN1CCC=C(c1ccccc1)c1ccccc1 | 4.10 | < 4.00 |
| O=C(O)[C@@H]1C[C@@H](F)CN1CCC=C(c1ccccc1)c1ccccc1 | 4.17 |  |
| O=C(O)C[C@H]1C[C@@H](F)CN1CCC=C(c1ccccc1)c1ccccc1 | 5.40 |  |
| Cc1ccsc1C(=CCCN1C[C@@H](F)C[C@@H]1CC(=O)O)c1sccc1C | 5.31 |  |
| O=C(O)[C@@H]1C[C@H](F)CN1CCC=C(c1ccccc1)c1ccccc1 | < 4.00 |  |
| Cc1ccsc1C(=CCCN1C[C@H](F)C[C@@H]1CC(=O)O)c1sccc1C | 5.53 |  |
| Cc1ccsc1C(=CCCN1CCC[C@H]1CC(=O)O)c1sccc1C | 6.47 | 4.58 |
| Cc1ccsc1C(=CCCN1CCC[C@H]1C(=O)O)c1sccc1C | 6.19 |  |
| Cc1ccsc1C(=CCCN1C[C@H](O)C[C@H]1CC(=O)O)c1sccc1C | 5.50 | < 4.00 |
| Cc1ccsc1C(=CCCN1C[C@H](F)C[C@H]1C(=O)O)c1sccc1C | 4.89 |  |
| O=C(O)C[C@H]1C[C@H](F)CN1CCC=C(c1ccccc1)c1ccccc1 | 5.24 |  |
| Cc1ccsc1C(=CCCN1CCC[C@@H](C(=O)O)C1)c1sccc1C [TIAGABINE] | 6.72 |  |
